Test results reported in ChEMBL document CHEMBL5303300, “EUbOPEN Chemogenomics Library - Multiplex” (2023).
Several values for one entry are separate records, joined by “and”; a condition that tells them apart may be missing. Equal entries are not always repeated.

Test system: U2OS
Assay: Multiplex assay against U2OS
Type: toxicity, cell-based
Details: human, number of replicates 2
In short: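 Imaging took place on a CQ1 microscope at 37°C and 5% CO2 once compound had been added to live cells stained at seeding with Hoechst33342, BioTracker Green Microtubule Cytoskeleton Dye, MitoTracker Red and Annexin V Alexa Fluor 680. CellPathfinder machine-learning gating classed cells as Hoechst high-intensity objects or normal cells, classed normal cells as having healthy, pyknosed or fragmented nuclei, and classed pyknosed cells as mitotic or apoptotic. Tubulin, mitochondrial-mass and membrane-permeability phenotypes are per cents of the healthy-nucleus cells.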

[1] = 12 h, 1 µM, compound concentration 1 uM
[2] = 12 h, 10 µM, compound concentration 10 uM
[3] = 24 h, 1 µM, compound concentration 1 uM
[4] = 24 h, 10 µM, compound concentration 10 uM
[5] = 48 h, 1 µM, compound concentration 1 uM
[6] = 48 h, 10 µM, compound concentration 10 uM

COC(=O)Nc1nc2c(s1)-c1c(c(-c3cccnc3)nn1-c1ccc(C3(N(C)C)CC3)cc1)CC2.Cl.Cl
Population Apoptotic (%) [1]: 100% and 85%
Population Healthy Nuclei (%) [1]: 44% and 73%
Population Hoechst High Intensity Objects (%) [1]: 0%
Population Mitochondria Different-Phenotype (%) [1]: 3% and 12%
Population Mitotic Cells (%) [1]: 0% and 14%
Population Normal (%) [1]: 100% and 99%
Population Pyknosed Nuclei (%) [1]: 4% and 13%
Population Tubulin-Different-Phenotype (%) [1]: 51% and 39%
Population Apoptotic (%) [2]: 58% and 63%
Population Fragmented Nuclei (%) [2]: 96% and 73%
Population Hoechst High Intensity Objects (%) [2]: 0%
Population Membrane Permeable-Phenotype (%) [2]: 28% and 26%
Population Mitochondria Different-Phenotype (%) [2]: 7% and 15%
Population Mitotic Cells (%) [2]: 41% and 36%
Population Normal (%) [2]: 100% and 99%
Population Pyknosed Nuclei (%) [2]: 1% and 6%
Population Tubulin-Different-Phenotype (%) [2]: 32% and 49%
Total Cell Count [2]: 1083 and 863
Population Apoptotic (%) [3]: 83% and 77%
Population Healthy Nuclei (%) [3]: 31% and 74%
Population Hoechst High Intensity Objects (%) [3]: 0% and 1%
Population Membrane Permeable-Phenotype (%) [3]: 5%
Population Mitochondria Different-Phenotype (%) [3]: 0% and 16%
Population Mitotic Cells (%) [3]: 16% and 22%
Population Normal (%) [3]: 100% and 98%
Population Pyknosed Nuclei (%) [3]: 9% and 17%
Population Tubulin-Different-Phenotype (%) [3]: 55% and 39%
Population Apoptotic (%) [4]: 75% and 71%
Population Fragmented Nuclei (%) [4]: 96% and 74%
Population Hoechst High Intensity Objects (%) [4]: 0%
Population Membrane Permeable-Phenotype (%) [4]: 25% and 13%
Population Mitochondria Different-Phenotype (%) [4]: 21% and 20%
Population Mitotic Cells (%) [4]: 25% and 28%
Population Normal (%) [4]: 99%
Population Pyknosed Nuclei (%) [4]: 1% and 8%
Population Tubulin-Different-Phenotype (%) [4]: 40% and 45%
Total Cell Count [4]: 1253 and 958
Population Apoptotic (%) [5]: 85% and 76%
Population Healthy Nuclei (%) [5]: 31% and 63%
Population Hoechst High Intensity Objects (%) [5]: 0%
Population Membrane Permeable-Phenotype (%) [5]: 19% and 10%
Population Mitochondria Different-Phenotype (%) [5]: 9% and 14%
Population Mitotic Cells (%) [5]: 14% and 23%
Population Normal (%) [5]: 100% and 99%
Population Pyknosed Nuclei (%) [5]: 10% and 28%
Population Tubulin-Different-Phenotype (%) [5]: 66% and 45%
Population Apoptotic (%) [6]: 66% and 70%
Population Fragmented Nuclei (%) [6]: 95% and 76%
Population Hoechst High Intensity Objects (%) [6]: 0%
Population Membrane Permeable-Phenotype (%) [6]: 13% and 23%
Population Mitochondria Different-Phenotype (%) [6]: 13% and 26%
Population Mitotic Cells (%) [6]: 33% and 30%
Population Normal (%) [6]: 100% and 99%
Population Pyknosed Nuclei (%) [6]: 2% and 10%
Population Tubulin-Different-Phenotype (%) [6]: 50% and 51%
Total Cell Count [6]: 1346 and 1010

COc1ccc(CC[C@@H](OC(=O)[C@@H]2CCCCN2C(=O)[C@H](c2cc(OC)c(OC)c(OC)c2)C2CCCCC2)c2cccc(OCCN3CCOCC3)c2)cc1OC
Population Apoptotic (%) [1]: 66% and 51%
Population Fragmented Nuclei (%) [1]: 10% and 3%
Population Healthy Nuclei (%) [1]: 64% and 82%
Population Hoechst High Intensity Objects (%) [1]: 0%
Population Membrane Permeable-Phenotype (%) [1]: 33% and 21%
Population Mitochondria Different-Phenotype (%) [1]: 16% and 37%
Population Mitotic Cells (%) [1]: 33% and 48%
Population Normal (%) [1]: 100% and 99%
Population Pyknosed Nuclei (%) [1]: 24% and 13%
Population Tubulin-Different-Phenotype (%) [1]: 45% and 43%
Population Apoptotic (%) [2]: 100% and 70%
Population Healthy Nuclei (%) [2]: 56% and 81%
Population Hoechst High Intensity Objects (%) [2]: 2% and 0%
Population Membrane Permeable-Phenotype (%) [2]: 82% and 57%
Population Mitochondria Different-Phenotype (%) [2]: 47% and 40%
Population Normal (%) [2]: 97% and 99%
Population Pyknosed Nuclei (%) [2]: 14%
Population Tubulin-Different-Phenotype (%) [2]: 100% and 98%
Population Apoptotic (%) [3]: 60% and 75%
Population Fragmented Nuclei (%) [3]: 11% and 3%
Population Healthy Nuclei (%) [3]: 65% and 77%
Population Hoechst High Intensity Objects (%) [3]: 0%
Population Membrane Permeable-Phenotype (%) [3]: 21% and 18%
Population Mitotic Cells (%) [3]: 40% and 24%
Population Normal (%) [3]: 100%
Population Pyknosed Nuclei (%) [3]: 23% and 18%
Population Tubulin-Different-Phenotype (%) [3]: 28% and 35%
Population Apoptotic (%) [4]: 73% and 96%
Population Fragmented Nuclei (%) [4]: 22% and 9%
Population Healthy Nuclei (%) [4]: 43% and 67%
Population Hoechst High Intensity Objects (%) [4]: 0%
Population Membrane Permeable-Phenotype (%) [4]: 89% and 86%
Population Mitochondria Different-Phenotype (%) [4]: 42% and 39%
Population Normal (%) [4]: 100% and 99%
Population Pyknosed Nuclei (%) [4]: 34% and 23%
Population Tubulin-Different-Phenotype (%) [4]: 100% and 99%
Population Apoptotic (%) [5]: 57% and 87%
Population Fragmented Nuclei (%) [5]: 10% and 3%
Population Healthy Nuclei (%) [5]: 55% and 75%
Population Hoechst High Intensity Objects (%) [5]: 0%
Population Membrane Permeable-Phenotype (%) [5]: 9% and 12%
Population Mitochondria Different-Phenotype (%) [5]: 15% and 37%
Population Normal (%) [5]: 100% and 99%
Population Pyknosed Nuclei (%) [5]: 35% and 21%
Population Tubulin-Different-Phenotype (%) [5]: 24% and 37%
Population Apoptotic (%) [6]: 96% and 91%
Population Fragmented Nuclei (%) [6]: 22% and 10%
Population Healthy Nuclei (%) [6]: 25% and 51%
Population Hoechst High Intensity Objects (%) [6]: 4% and 1%
Population Membrane Permeable-Phenotype (%) [6]: 91%
Population Mitochondria Different-Phenotype (%) [6]: 33% and 42%
Population Mitotic Cells (%) [6]: 4% and 8%
Population Normal (%) [6]: 96% and 98%
Population Pyknosed Nuclei (%) [6]: 52% and 37%
Population Tubulin-Different-Phenotype (%) [6]: 100%

COc1ccc2cc(S(=O)(=O)N[C@H](CC(=O)N[C@H](Cc3ccc(CN4[C@H](C)CCC[C@@H]4C)cc3)C(=O)N(C)C(C)C)c3ccc4c(c3)OCO4)ccc2c1.Cl
Population Apoptotic (%) [1]: 20% and 30%
Population Fragmented Nuclei (%) [1]: 8% and 4%
Population Healthy Nuclei (%) [1]: 76% and 85%
Population Hoechst High Intensity Objects (%) [1]: 2% and 0%
Population Membrane Permeable-Phenotype (%) [1]: 11% and 14%
Population Mitochondria Different-Phenotype (%) [1]: 7% and 20%
Population Mitotic Cells (%) [1]: 80% and 69%
Population Normal (%) [1]: 97% and 99%
Population Pyknosed Nuclei (%) [1]: 14% and 10%
Population Tubulin-Different-Phenotype (%) [1]: 30% and 45%
Population Apoptotic (%) [2]: 100% and 66%
Population Healthy Nuclei (%) [2]: 50% and 75%
Population Hoechst High Intensity Objects (%) [2]: 3% and 0%
Population Membrane Permeable-Phenotype (%) [2]: 81% and 37%
Population Mitochondria Different-Phenotype (%) [2]: 81% and 58%
Population Normal (%) [2]: 96% and 100%
Population Pyknosed Nuclei (%) [2]: 18% and 21%
Population Tubulin-Different-Phenotype (%) [2]: 93% and 100%
Population Apoptotic (%) [3]: 50%
Population Fragmented Nuclei (%) [3]: 5% and 6%
Population Healthy Nuclei (%) [3]: 79% and 73%
Population Hoechst High Intensity Objects (%) [3]: 2% and 0%
Population Membrane Permeable-Phenotype (%) [3]: 3% and 11%
Population Mitochondria Different-Phenotype (%) [3]: 12% and 21%
Population Mitotic Cells (%) [3]: 50% and 49%
Population Normal (%) [3]: 97% and 99%
Population Pyknosed Nuclei (%) [3]: 15% and 19%
Population Tubulin-Different-Phenotype (%) [3]: 32% and 42%
Population Apoptotic (%) [4]: 72% and 81%
Population Fragmented Nuclei (%) [4]: 21% and 7%
Population Healthy Nuclei (%) [4]: 43% and 62%
Population Hoechst High Intensity Objects (%) [4]: 3% and 0%
Population Membrane Permeable-Phenotype (%) [4]: 92% and 74%
Population Mitochondria Different-Phenotype (%) [4]: 71% and 61%
Population Mitotic Cells (%) [4]: 27% and 18%
Population Normal (%) [4]: 96% and 100%
Population Pyknosed Nuclei (%) [4]: 34% and 30%
Population Tubulin-Different-Phenotype (%) [4]: 100% and 98%
Population Apoptotic (%) [5]: 76% and 84%
Population Fragmented Nuclei (%) [5]: 18% and 7%
Population Healthy Nuclei (%) [5]: 60% and 74%
Population Hoechst High Intensity Objects (%) [5]: 0%
Population Membrane Permeable-Phenotype (%) [5]: 7% and 13%
Population Mitochondria Different-Phenotype (%) [5]: 10% and 18%
Population Mitotic Cells (%) [5]: 23% and 15%
Population Normal (%) [5]: 100% and 99%
Population Pyknosed Nuclei (%) [5]: 20% and 17%
Population Tubulin-Different-Phenotype (%) [5]: 25% and 32%
Population Apoptotic (%) [6]: 100% and 95%
Population Healthy Nuclei (%) [6]: 22% and 42%
Population Hoechst High Intensity Objects (%) [6]: 0%
Population Membrane Permeable-Phenotype (%) [6]: 83% and 85%
Population Mitochondria Different-Phenotype (%) [6]: 50% and 70%
Population Mitotic Cells (%) [6]: 0% and 4%
Population Normal (%) [6]: 100%
Population Pyknosed Nuclei (%) [6]: 40% and 51%
Population Tubulin-Different-Phenotype (%) [6]: 83% and 99%

CS(=O)(=O)c1ccc(C(=O)Nc2cc(F)cc(COc3cc(F)c(Br)cc3CN3CC[C@H](O)C3)c2)c(Cl)c1.O=CO
Population Apoptotic (%) [1]: 33% and 58%
Population Fragmented Nuclei (%) [1]: 2%
Population Normal (%) [1]: 100%
Population Apoptotic (%) [2]: 60% and 54%
Population Normal (%) [2]: 100%
Population Apoptotic (%) [3]: 82% and 66%
Population Fragmented Nuclei (%) [3]: 2% and 3%
Population Normal (%) [3]: 100% and 96%
Population Apoptotic (%) [4]: 61% and 71%
Population Normal (%) [4]: 100% and 99%
Population Apoptotic (%) [5]: 63% and 88%
Population Fragmented Nuclei (%) [5]: 2% and 1%
Population Normal (%) [5]: 100%
Population Apoptotic (%) [6]: 94% and 89%
Population Normal (%) [6]: 98%
